Bioassay records from PubChem.
Only some compounds are listed: those with a hit (about 4.5% of all), similar ones and a draw of the others.
TAAR1 antag: human TAAR1 antagonists, primary screen, Fluo-8 calcium fluorescence, CHO RD-HGA16 cells. inhibition, % at 3 µM. hit rate 1.5% among 360,000. Trace amine-associated receptor 1 (Homo sapiens), Q96RJ0. antagonist;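 active means inhibition above a per-plate cutoff, the mean inhibition of test compounds on that plate plus 3 SD, cut at about 49% in these data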
Target sequence (Q96RJ0 whole entry, looked up): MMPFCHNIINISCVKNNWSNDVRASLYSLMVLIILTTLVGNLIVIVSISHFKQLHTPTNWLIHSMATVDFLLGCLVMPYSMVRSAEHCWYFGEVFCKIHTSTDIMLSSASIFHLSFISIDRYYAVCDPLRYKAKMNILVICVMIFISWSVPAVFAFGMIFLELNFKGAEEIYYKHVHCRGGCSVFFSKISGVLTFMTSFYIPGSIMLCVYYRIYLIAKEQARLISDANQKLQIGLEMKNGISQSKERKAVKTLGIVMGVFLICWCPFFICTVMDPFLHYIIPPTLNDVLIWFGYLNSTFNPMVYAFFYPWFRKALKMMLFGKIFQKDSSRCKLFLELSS
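Test system: RD-HGA16 CHO cells with stable hTAAR1 and Gα16 / Probe or stimulus: EC80 β-phenethylamine stimulus / Times: seeding 17-24 h prior, 75-min 37 °C, 30-min RT dye loading / Detection: Fluo-8 calcium-sensitive fluorescence / Read-out basis: % inhibition scaled between DMSO and EC80 PEA controls / Repeats: singlicate, one well per test compound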
OX1R antag-1: antagonists of human orexin 1 receptor (OX1R); AID 485270, 2010; hit rate 1.8% among 330,000; inhibition, % at 6.6 µM; Orexin/Hypocretin receptor type 1 (Homo sapiens), O43613; OX1R-expressing cells, FRET antagonist read-out; in the data active means inhibition mostly above about 38%, no sharp cut-off; inactive means mostly below about 40%
Target sequence (O43613 whole entry, looked up): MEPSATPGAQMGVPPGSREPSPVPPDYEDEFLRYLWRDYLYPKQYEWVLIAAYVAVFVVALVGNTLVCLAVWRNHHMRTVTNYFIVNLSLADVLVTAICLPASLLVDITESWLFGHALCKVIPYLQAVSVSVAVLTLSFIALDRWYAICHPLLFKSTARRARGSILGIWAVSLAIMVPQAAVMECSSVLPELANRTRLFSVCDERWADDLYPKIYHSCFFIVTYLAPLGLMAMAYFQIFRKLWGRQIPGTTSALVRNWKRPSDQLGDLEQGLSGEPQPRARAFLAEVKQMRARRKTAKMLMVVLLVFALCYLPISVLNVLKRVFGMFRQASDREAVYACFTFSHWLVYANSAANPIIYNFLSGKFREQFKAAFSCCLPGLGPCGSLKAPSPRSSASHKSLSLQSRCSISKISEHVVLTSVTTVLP
TAAR1 agonist: human TAAR1 agonists, primary screen, Fluo-8 calcium fluorescence, CHO RD-HGA16 cells | hit rate 0.99% among 360,000 | activation, % at 3 µM | Trace amine-associated receptor 1 (Homo sapiens), Q96RJ0 | AID 624467, 2012 | vehicle wells 0%, saturating PEA agonist 100%;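 active means activation above the mean activation of all test compounds in the run plus 3 SD, cut at about 38% in these data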
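System: CHO RD-HGA16 cells carrying human TAAR1 plus Gα16; Incubation: 17-24 h seeding, 75 min 37 °C dye, 30 min RT; Measured by: Fluo-8 fluorescence, 5 s baseline then 140 s kinetic read; Control set: DMSO and PEA EC100; Replication: single well for each compound.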
CHO parental Ca: ATP-evoked calcium signal inhibitors, parental CHO, primary screen, counter-screen for OX1R antagonist project, cell-based, fluorescence, Fluo-8 calcium dye. hit rate 0.63% among 330,000. inhibition, % at 5.6 µM. parental CHO-K1, ATP-induced calcium, Fluo-8 fluorescence;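 active means inhibition above that plate's mean sample inhibition plus 3 SD, cut at about 26% in these data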
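Test system: parental CHO cells; detection: calcium-sensitive Fluo-8 fluorescence; evaluation: percent inhibition of calcium signal; also added: ATP as calcium-mobilizing challenge; repeats: one well per compound; control set: ATP-challenged DMSO wells low, unchallenged DMSO wells high; compound: single nominal dose of 5.6 µM per compound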
OX1R antag-2: OX1R (HCRTR1) antagonists, primary screen, fluorescence, CHO/OX1R cells, Fluo-8 calcium, orexin A; Orexin/Hypocretin receptor type 1 (Homo sapiens), O43613; Fluo-8 calcium fluorescence; inhibition, % at 5 µM; hit rate 0.43% among 330,000; AID 434989, 2010;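 active means inhibition above its plate's threshold, mean inhibition of all tested compounds on the plate plus 3 SD, cut at about 37% in these data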
GPR7 antagonist: GPR7 receptor antagonists, primary screen, cell-based, fluorescence, single concentration; GPR7-expressing cells, fluorescence antagonist assay; inhibition, % at 4.4 µM; hit rate 1.1% among 290,000; in the data active means inhibition above about 16%, passing the limit was not always enough;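 further: cells stimulated with the agonist NPW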
TAAR1 nonsel count: nonselective antagonists in TAAR1 counter-screen cells, counter-screen for hTAAR1 antagonist project, cell-based, fluorescence, calcium | shares compounds with TAAR1 antag | counterscreen cell line, antagonist mode | inhibition, % at 3 µM | hit rate 77% among 2,400 | AID 651780, 2012; in the data active means inhibition above about 22%;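 further: CHO-Ga16 host cells stimulated with ATP at an EC80 level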
TAAR1 antag conf: human TAAR1 antagonists, retest of hits, confirmation, cell-based, fluorescence. TAAR1-expressing cells, fluorescence antagonist read-out. AID 651785, 2012. shares compounds with TAAR1 antag. inhibition, % at 3 µM. hit rate 40% among 2,400; in the data active means inhibition above about 49%;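 further: CHO-Ga16 host cells challenged with agonist PEA near its EC80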
Ga16 ag counter: calcium activation in Ga16-expressing cells, counter-screen for TAAR1 antagonist project, cell-based, fluorescence. shares compounds with TAAR1 antag. agonist counterscreen. activation, % at 3 µM. hit rate 18% among 2,400. AID 651953, 2012; in the data active means activation above about 12%
TAAR1 ag counter: TAAR1 activation by candidate antagonists – cell-based, fluorescence, counter-screen for TAAR1 antagonist project; hit rate 2% among 2,400; hTAAR1 cell line, agonist mode; activation, % at 3 µM; shares compounds with TAAR1 antag; in the data active means activation above about 37%;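 further: CHO cells stably expressing TAAR1 with calcium dye readout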
Each line names hits and unclear results; the compound was inactive in the other large screens (follow-up assays come after a bar, where shown).

COc1cc(OC)cc(C(=O)Nc2cccc(NC(=O)c3cc(OC)cc(OC)c3)n2)c1	TAAR1 antag 75.4 (no result: GPR7 antagonist) | TAAR1 nonsel count 27.5 | TAAR1 antag conf 49.2 | Ga16 ag counter inactive | TAAR1 ag counter inactive
COc1ccc(CNC(=O)c2cc3ccccc3oc2=O)cc1	none
CCOc1ccc(CN2CCN(CC(O)Cn3c4ccccc4c4ccccc43)CC2)cc1 (stereo not drawn)	none
Cc1cccc(N2CCN(C(=O)c3cccc(S(=O)(=O)N4CCOCC4)c3)CC2)c1C	none (no result: OX1R antag-1, CHO parental Ca, OX1R antag-2, GPR7 antagonist)
CCOc1cc(/C=N/NC(=O)C(O)(c2ccccc2)c2ccccc2)ccc1OC(=O)c1ccco1	TAAR1 antag 80 (no result: GPR7 antagonist) | TAAR1 nonsel count 33 | TAAR1 antag conf 56 | Ga16 ag counter inactive | TAAR1 ag counter inactive
CCc1cccc(CC)c1-n1c(SCC(=O)N2CCc3ccccc32)nc(O)cc1=O	none (no result: GPR7 antagonist)
O=C(Nc1cc(=O)c2ccccc2o1)N1CCOCC1	TAAR1 antag 64 | TAAR1 nonsel count inactive | TAAR1 antag conf inactive | Ga16 ag counter inactive | TAAR1 ag counter inactive
CC(=O)C1=CCN(C)CC1	none (no result: OX1R antag-1, CHO parental Ca, OX1R antag-2, GPR7 antagonist)
CCOC(=O)C1=C(C(=O)OCC)C2N(Cc3ccc(Br)cc3)c3ccccc3[C@@]23C[C@@H](C(=O)OC)N(S(=O)(=O)c2cccs2)C3=N1 (stereo partly drawn)	none (no result: OX1R antag-1, CHO parental Ca, OX1R antag-2, GPR7 antagonist)
COc1ccc(C2c3[nH]c4ccccc4c3C[C@H]3C(=O)N(c4ccccc4C(=O)NCCN4CCOCC4)C(=O)N23)cc1 (stereo partly drawn)	TAAR1 antag 52.6 | TAAR1 nonsel count inactive | TAAR1 antag conf inactive | Ga16 ag counter inactive | TAAR1 ag counter inactive
O=C1OC[C@H]2CCCN2C(=O)[C@@H](CC(=O)N(CCO)Cc2ccccc2)C/C=C\C[C@@H]1Cc1ccc(F)cc1	TAAR1 antag 57 (no result: GPR7 antagonist) | TAAR1 nonsel count 25 | TAAR1 antag conf inactive | Ga16 ag counter inactive | TAAR1 ag counter inactive
COc1cccc(CN(C)CCCn2ccc(NC(=O)OCc3ccccc3)nc2=O)c1	none (no result: OX1R antag-1, CHO parental Ca, OX1R antag-2, GPR7 antagonist)
CCOC(=O)C1=C(COC(=O)Cc2ccc(Cl)cc2)NC(=O)NC1C (stereo not drawn)	TAAR1 antag 60 (no result: GPR7 antagonist) | TAAR1 nonsel count 25 | TAAR1 antag conf inactive | Ga16 ag counter inactive | TAAR1 ag counter inactive
Fc1ccc2nc(-c3ccc(CN4CCC(c5nc6ccccc6[nH]5)CC4)cc3)c(-c3ccccc3)nc2c1	TAAR1 antag 54 (no result: OX1R antag-1, CHO parental Ca, OX1R antag-2, GPR7 antagonist) | TAAR1 nonsel count 47 | TAAR1 antag conf 55 | Ga16 ag counter 21 | TAAR1 ag counter inactive
O=C(CN(c1ccc2c(c1)OCCO2)S(=O)(=O)c1ccccc1)NCc1ccc(Cl)cc1	TAAR1 antag 75 | TAAR1 nonsel count 26 | TAAR1 antag conf 62 | Ga16 ag counter inactive | TAAR1 ag counter inactive
CCC(=O)N1CCN(c2ccc(NC(=O)COc3ccccc3[N+](=O)[O-])cc2)CC1	TAAR1 antag 86 | TAAR1 nonsel count 32 | TAAR1 antag conf 57 | Ga16 ag counter 14 | TAAR1 ag counter inactive
CN(CC(=O)Nc1ccccc1Cl)CC(=O)c1c(N)n(Cc2ccccc2)c(=O)n(C)c1=O	none (no result: GPR7 antagonist)
Cc1ccc([C@H]2C(C(=O)O)=CC[C@@H](c3ccc(Cl)cc3)N2S(=O)(=O)c2ccccc2C)cc1	none (no result: TAAR1 antag, TAAR1 agonist, GPR7 antagonist)
O=C(NCCc1ccncc1)Nc1ccc(Cl)cc1	none
O=[N+]([O-])c1ccccc1-c1cc(-c2cc(Cl)ccc2O)n[nH]1	none
COc1ccc(C2=NOC(Cn3nc(C(=O)NCc4cccc(Br)c4)cc3-c3ccccc3)C2)cc1 (stereo not drawn)	TAAR1 antag 57 (no result: GPR7 antagonist) | TAAR1 nonsel count 30 | TAAR1 antag conf inactive | Ga16 ag counter inactive | TAAR1 ag counter inactive
CN1CCC(CO)(Cc2ccccc2)CC1	none
O=S(=O)(c1ccc(S(=O)(=O)N2CCC(O)CC2)cc1)N1CCCC1	none
CC(=O)c1sc(N/N=C/c2cccc([N+](=O)[O-])c2)nc1C	none
COc1cccc(C2c3[nH]c4ccccc4c3C[C@H]3C(=O)N(c4ccccc4C(=O)N4CCCC4C(=O)O)C(=O)N23)c1 (stereo partly drawn)	none
O=C(c1ccco1)N1CCC(c2nc3c(nnn3Cc3ccc(F)cc3)c(=O)[nH]2)CC1	none
CC(C)(C)c1cc(C(=O)N/N=C/c2ccc(-c3ccccc3[N+](=O)[O-])o2)n[nH]1	TAAR1 antag 63 | TAAR1 nonsel count 27 | TAAR1 antag conf 53 | Ga16 ag counter inactive | TAAR1 ag counter inactive
Cc1ccc(Cl)cc1N1CCN(C(=O)CSc2nnc3n2C(C)(C)Cc2ccccc2-3)CC1	TAAR1 antag 60, OX1R antag-1 104, CHO parental Ca 77, OX1R antag-2 77 | TAAR1 nonsel count 44 | TAAR1 antag conf inactive | Ga16 ag counter inactive | TAAR1 ag counter inactive
NC(=O)c1cccc(Nc2nc(C(N)C3CCCCC3)cs2)n1 (stereo not drawn)	none (no result: OX1R antag-1, CHO parental Ca, OX1R antag-2, GPR7 antagonist)
COC(=O)[C@]12CCCCC=C1N(Cc1ccc3c(c1)OCO3)C(=O)[C@H](CC(=O)N1CCN(C(=O)C3CC3)CC1)C2	none (no result: OX1R antag-1, CHO parental Ca, OX1R antag-2, GPR7 antagonist)
COc1ccc2oc(=O)c(C(=O)NC3CCCCCC3)cc2c1	none
C[C@H]1CN(C(=O)OC(C)(C)C)CCN1c1ccc(Br)c(C#N)c1	TAAR1 antag 52 (no result: OX1R antag-1, CHO parental Ca, OX1R antag-2, GPR7 antagonist) | TAAR1 nonsel count 38 | TAAR1 antag conf inactive | Ga16 ag counter inactive | TAAR1 ag counter inactive
